From ChEMBL document CHEMBL4613214, “In Vitro Activation of Cytochrome P450 46A1 (CYP46A1) by Efavirenz-Related Compounds” (J Med Chem, 2020)
Calls of active or inactive are those of the source. No cut-off for these calls is given here.

Experiments:
[1] = species on record: Homo sapiens; assay: Activation of recombinant human C-terminal 4His-tagged CYP46A1 delta(2 to 50) Y427F mutant expressed in Escherichia coli at 20 uM using cholesterol as substrate measured after 30 mins in presence of cytochrome P450 oxidoreductase by gas chromatography-mass spectrometry
Method in brief: (§1)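 Fixed 20 μM test compound (final, 2% methanol) with 0.5 μM purified Δ(2-50)CYP46A1 (wild type or mutant) and 1.0 μM rat P450 oxidoreductase. Buffer: 50 mM KPi pH 7.2, 100 mM NaCl, 40 μg/mL dilauroylphosphatidylcholine, 40 μM cholesterol, catalase, NADPH-regenerating system. Run 30 min at 37 °C. 24-Hydroxycholesterol measured by GC-MS against a deuterated internal standard. Fold activation over no-activator control; mean ± SD, three independent experiments.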

[2] = species on record: Homo sapiens; assay: Activation of recombinant human C-terminal 4His-tagged CYP46A1 delta(2 to 50) Y427A mutant expressed in Escherichia coli at 20 uM using cholesterol as substrate measured after 30 mins in presence of cytochrome P450 oxidoreductase by gas chromatography-mass spectrometry; method in brief: as §1
[3] = species on record: Homo sapiens; assay: Activation of recombinant human C-terminal 4His-tagged CYP46A1 delta(2 to 50) K358A mutant expressed in Escherichia coli at 20 uM using cholesterol as substrate measured after 30 mins in presence of cytochrome P450 oxidoreductase by gas chromatography-mass spectrometry; method in brief: as §1
[4] = species on record: Homo sapiens; assay: Activation of recombinant human C-terminal 4His-tagged CYP46A1 delta(2 to 50) F405A mutant expressed in Escherichia coli at 20 uM using cholesterol as substrate measured after 30 mins in presence of cytochrome P450 oxidoreductase by gas chromatography-mass spectrometry; method in brief: as §1
[5] = species on record: Homo sapiens; assay: Activation of recombinant human C-terminal 4His-tagged CYP46A1 delta(2 to 50) F416A mutant expressed in Escherichia coli at 20 uM using cholesterol as substrate measured after 30 mins in presence of cytochrome P450 oxidoreductase by gas chromatography-mass spectrometry; method in brief: as §1
[6] = system: Cholesterol 24-hydroxylase (Homo sapiens), Q9Y6A2 [UNDEFINED MUTATION]; assay: Activation of recombinant human C-terminal 4His-tagged CYP46A1 delta(2 to 50) mutant expressed in Escherichia coli at 20 uM using cholesterol as substrate measured after 30 mins in presence of cytochrome P450 oxidoreductase and L-Glu by gas chromatography-mass spectrometry relative to control
Method in brief: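 Co-incubation of 100 μM L-Glu with 20 μM test compound, 0.5 μM Δ(2-50)CYP46A1 and 1.0 μM P450 oxidoreductase. Buffer: 50 mM KPi pH 7.2, 100 mM NaCl, phospholipid, 40 μM cholesterol, NADPH-regenerating system. Run 30 min at 37 °C. 24-Hydroxycholesterol measured by GC-MS with a deuterated internal standard. Fold activation relative to control; mean ± SD of three experiments.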

[7] = system: Cholesterol 24-hydroxylase (Homo sapiens), Q9Y6A2 [UNDEFINED MUTATION]; assay: Activation of recombinant human C-terminal 4His-tagged CYP46A1 delta(2 to 50) mutant expressed in Escherichia coli at 20 uM using cholesterol as substrate measured after 30 mins in presence of cytochrome P450 oxidoreductase by gas chromatography-mass spectrometry relative to control; method in brief: as §1
[8] = species on record: Homo sapiens; assay: Activation of recombinant human C-terminal 4His-tagged CYP46A1 delta(2 to 50) K358L mutant expressed in Escherichia coli at 20 uM using cholesterol as substrate measured after 30 mins in presence of cytochrome P450 oxidoreductase by gas chromatography-mass spectrometry; method in brief: as §1
[9] = molecular target: T1, Cholesterol 24-hydroxylase (Homo sapiens, UniProt Q9Y6A2); assay: Inhibition of recombinant human C-terminal 4His-tagged CYP46A1 delta(2 to 50) mutant expressed in Escherichia coli at up to 100 uM using cholesterol as substrate measured after 30 mins in presence of cytochrome P450 oxidoreductase by gas chromatography-mass spectrometry; assay type: ADME; details: 0.5 h
Method in brief: (§2)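 Concentration-dependence curves with test compound at 0–100 μM (2% final methanol). Enzyme: 0.5 μM Δ(2-50)CYP46A1 plus 1.0 μM P450 oxidoreductase. Buffer: KPi pH 7.2, 100 mM NaCl, dilauroylphosphatidylcholine, 40 μM cholesterol, catalase, NADPH-regenerating system. Run 30 min at 37 °C. 24-Hydroxycholesterol quantified by GC-MS with a deuterated internal standard, expressed as nmol/nmol P450/min; mean ± SD, three experiments.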

[10] = species on record: Homo sapiens; assay: Activation of recombinant human C-terminal 4His-tagged CYP46A1 delta(2 to 50) K358R mutant expressed in Escherichia coli at 20 uM using cholesterol as substrate measured after 30 mins in presence of cytochrome P450 oxidoreductase by gas chromatography-mass spectrometry; method in brief: as §1
[11] = species on record: Homo sapiens; assay: Activation of recombinant human C-terminal 4His-tagged CYP46A1 delta(2 to 50) R415A mutant expressed in Escherichia coli at 20 uM using cholesterol as substrate measured after 30 mins in presence of cytochrome P450 oxidoreductase by gas chromatography-mass spectrometry; method in brief: as §1
[12] = system: Cholesterol 24-hydroxylase (Homo sapiens), Q9Y6A2 [UNDEFINED MUTATION]; assay: Activation of recombinant human C-terminal 4His-tagged CYP46A1 delta(2 to 50) mutant expressed in Escherichia coli using cholesterol as substrate measured after 30 mins in presence of cytochrome P450 oxidoreductase by gas chromatography-mass spectrometry; method in brief: as §2
[13] = molecular target: T1, Cholesterol 24-hydroxylase; assay: Inhibition of recombinant human C-terminal 4His-tagged CYP46A1 delta(2 to 50) mutant expressed in Escherichia coli at 60 to 100 uM using cholesterol as substrate measured after 30 mins in presence of cytochrome P450 oxidoreductase by gas chromatography-mass spectrometry; assay type: ADME; details: 0.5 h; method in brief: as §2
[14] = system: Cholesterol 24-hydroxylase (Homo sapiens), Q9Y6A2 [UNDEFINED MUTATION]; assay: Binding affinity to substrate free recombinant human C-terminal 4His-tagged CYP46A1 delta(2 to 50) mutant expressed in Escherichia coli assessed as Kon rate of cholesterol by stopped-flow spectrophotometric method
[15] = system: Cholesterol 24-hydroxylase (Homo sapiens), Q9Y6A2 [UNDEFINED MUTATION]; assay: Binding affinity to substrate bound recombinant human C-terminal 4His-tagged CYP46A1 delta(2 to 50) mutant expressed in Escherichia coli assessed as Koff rate of cholesterol by stopped-flow spectrophotometric method
Method in brief: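 Release rate was measured by stopped-flow chase at 23 °C. A prebound complex (4 μM CYP46A1 plus 4 μM cholesterol, 50 mM KPi pH 7.2, 100 mM NaCl) was mixed with excess clotrimazole (40 μM). The rise in Δ(A437−A416) was followed, and 8–12 traces were averaged and fitted. Values are mean ± SD of three independent experiments.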

[16] = molecular target: T1, Cholesterol 24-hydroxylase; assay: Binding affinity to recombinant human C-terminal 4His-tagged CYP46A1 delta(2 to 50) mutant expressed in Escherichia coli in absence of substrate at 24 degC by stopped-flow spectrophotometric method
[17] = system: Cholesterol 24-hydroxylase (Homo sapiens), Q9Y6A2 [UNDEFINED MUTATION]; assay: Binding affinity to recombinant human C-terminal 4His-tagged CYP46A1 delta(2 to 50) mutant expressed in Escherichia coli at 2 uM in presence of substrate by UV-spectrophotometric method
Method in brief: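 Stopped-flow rapid-scanning spectrophotometry at 23 °C in 50 mM KPi pH 7.2 with 100 mM NaCl. A premixed 4 μM CYP46A1·4 μM cholesterol complex was mixed with compound, and spectral changes were followed over 330–570 nm.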

[18] = system: Cholesterol 24-hydroxylase (Homo sapiens), Q9Y6A2 [UNDEFINED MUTATION]; assay: Binding affinity to recombinant human C-terminal 4His-tagged CYP46A1 delta(2 to 50) mutant expressed in Escherichia coli at 15 to 30 uM in absence of substrate by UV-spectrophotometric method
Method in brief: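 Stopped-flow rapid-scanning spectrophotometry at 23 °C. Substrate-free CYP46A1 (4 μM, in 50 mM KPi pH 7.2 with 100 mM NaCl) was mixed with an equal volume of compound in the same buffer. Spectra were collected over 330–570 nm, and binding rates (kobserved) were fitted.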

Cholesterol 24-hydroxylase (Homo sapiens), Q9Y6A2 [UNDEFINED MUTATION], sequence (Q9Y6A2 whole entry, looked up, stated change not applied): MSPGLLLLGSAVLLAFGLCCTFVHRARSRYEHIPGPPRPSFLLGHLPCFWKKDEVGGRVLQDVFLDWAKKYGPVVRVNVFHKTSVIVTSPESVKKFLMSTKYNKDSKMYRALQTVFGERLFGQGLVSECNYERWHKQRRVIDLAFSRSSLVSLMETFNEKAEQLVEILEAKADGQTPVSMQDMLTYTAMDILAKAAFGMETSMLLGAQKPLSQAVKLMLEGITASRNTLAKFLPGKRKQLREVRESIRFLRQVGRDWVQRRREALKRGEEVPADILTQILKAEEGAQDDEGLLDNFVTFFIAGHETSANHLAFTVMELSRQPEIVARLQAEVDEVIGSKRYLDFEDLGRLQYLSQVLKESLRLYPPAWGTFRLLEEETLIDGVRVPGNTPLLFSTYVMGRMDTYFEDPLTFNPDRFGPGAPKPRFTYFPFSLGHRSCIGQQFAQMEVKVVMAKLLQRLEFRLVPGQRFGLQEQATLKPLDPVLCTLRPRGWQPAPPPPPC
T1 sequence (Q9Y6A2 whole entry, looked up, stated change not applied): as above

Activity [1]	Activity [2]	Activity [3]	Activity [4]	Activity [5]	fold change (FC) [6]	fold change (FC) [7]	Activity [8]	inhibition (INH) [9]	Activity [10]	Activity [11]	Activity [12]	inhibition (INH) [13]	Activity [6]	K [14] [×10⁶ /M/s]	K [15] [s⁻¹]	Kd [16] [µM]	Activity [17]	Activity [18]	Compound
Active	Active	Active	Active	Active	2.8	1.9	Active	Not Active	Active	Active									O=C1Cc2ccc(Cl)cc2C(C#CC2CC2)(C(F)(F)F)O1 (racemic)
Active	Active	Active	Active	Active	6.8	5.8	Active		Active	Active	Dose-dependent effect	Not Active							O=C1Nc2cc(O)c(Cl)cc2C(C#CC2CC2)(C(F)(F)F)O1 (racemic)
Active	Active	Active	Active	Active	7.4	6.2	Active		Active	Active	Dose-dependent effect	Not Active							O=C1Nc2c(O)cc(Cl)cc2[C@@](C#CC2CC2)(C(F)(F)F)O1
											Dose-dependent effect	Not Active							O=C1Nc2c(O)cc(Cl)cc2C(C#CC2CC2)(C(F)(F)F)O1 (racemic)
Active	Active	Active	inactive	Active		2.5	Active	Not Active	Active	inactive	Dose-dependent effect		inactive						FC(F)(F)[C@@]1(C#CC2CC2)OCNc2ccc(Cl)cc21
Active	Active	Active	inactive	Active		2.6	Active		Active	inactive	Dose-dependent effect	Not Active	inactive						CC1Nc2ccc(Cl)cc2C(C#CC2CC2)(C(F)(F)F)O1 (racemic)
inactive	inactive	inactive	Active	inactive	3.7	3.1	inactive		inactive	Active	Dose-dependent effect	Not Active							CCCC#CC1(C(F)(F)F)OC(=O)Nc2ccc(Cl)cc21 (racemic)
inactive	inactive	inactive	Active	inactive	4.6	3.9	inactive		inactive	Active	Dose-dependent effect	Not Active							O=C1CC(C#CC2CC2)(C(F)(F)F)c2cc(Cl)ccc2N1 (racemic)
	inactive	inactive	Active	inactive			inactive		inactive	Active		Active							O=C1Nc2ccc(Cl)cc2[C@@](C#CC2CC2)(C(F)(F)F)O1 [EFAVIRENZ]
Active	Active	Active	inactive	Active	4.8	6.1	Active		Active	inactive				0.7	3.6	5	inactive	inactive	O=C1Nc2c(O)cc(Cl)cc2C(C#CC2(O)CC2)(C(F)(F)F)O1 (racemic)
